Assay outcomes: PubChem BioAssay, several laboratories
TPT1 inhibitor: blocks Candida albicans tRNA 2'-phosphotransferase | recombinant caTPT1, FP RNA substrate dephosphorylation | inhibition, % at 5 µM | 300,000 tested, 0.81% active | AID 1962;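 active = inhibition above the mean of all tested compounds plus 3 SD, set per screening campaign, cut at about 24% in these data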
Rpn11 inh: Rpn11 (human) deubiquitinase inhibition; O00487; human 26S proteasome, Ub4-pepOG fluorescence polarization; 20S core pre-blocked with epoxomicin; calls only at 20 µM; 360,000 tested, 0.59% active; AID 588493;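 active = inhibition at 20 µM, scaled to each plate's controls, above about 33%, limit read from the data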
SENP1 FRET inh: blocks the human SENP1 SUMO protease catalytic domain; Q9P0U3; recombinant SENP1 catalytic domain, CyPet-SUMO1-YPet FRET cleavage; inhibition, % at 10 µM; 360,000 tested, 0.21% active; AID 624204;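 active = inhibition at least 30% at 10 µM, raw YFP signal under a set limit, fluorescence ratio 0.5 to 1.5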
Target sequence (Q9P0U3 419-644 limits assumed): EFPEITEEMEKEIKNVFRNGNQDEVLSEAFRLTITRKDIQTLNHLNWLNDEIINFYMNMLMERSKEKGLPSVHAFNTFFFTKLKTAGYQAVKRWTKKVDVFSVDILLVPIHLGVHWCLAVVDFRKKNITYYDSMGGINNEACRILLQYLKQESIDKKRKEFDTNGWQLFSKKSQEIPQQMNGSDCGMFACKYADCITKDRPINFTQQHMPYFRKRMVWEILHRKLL
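Material: hSENP1 catalytic domain, recombinant; medium: Tris pH 8 with BME, BSA, NP40 and catalase; compound: single concentration of 10 µM compound, 0.5% DMSO final; technique: FRET read of cyan and yellow fluorescence; timing: 50 min enzyme reaction, room temperature, light-protected; reagent: SFCypet-SUMO1-SFYpet substrate at 25 nM; control set: no-enzyme low, enzyme-DMSO high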
HNF4A DNA FP: change in binding of human HNF4 alpha to DNA. activity change, % at 10 µM. 360,000 tested, 0.3% active. P41235. HNF4a-FITC DNA binding, fluorescence polarization, 1 h; in the data active = activity change above about 30%, passing the limit was not always enough
UBC9 SUMO inh: inhibitors of human SUMOylation (UBC9); P63279; HTRF SUMOylation assay, SAE1/SAE2 + UBC9, in vitro; inhibition, % at 35 µM; 290,000 tested, 0.36% active; in the data active = inhibition above about 50%, passing the limit was not always enough
Target sequence (P63279 whole entry, looked up): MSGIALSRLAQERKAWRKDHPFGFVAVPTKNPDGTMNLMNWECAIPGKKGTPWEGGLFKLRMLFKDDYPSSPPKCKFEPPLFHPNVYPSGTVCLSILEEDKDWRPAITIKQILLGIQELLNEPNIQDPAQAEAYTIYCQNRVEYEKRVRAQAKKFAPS
CSN deneddyl inh: CSN deneddylation inhibition | Purified CSN, SCF-Nedd8-OG deneddylation, fluorescence polarization | inhibition, % at 12.5 µM | Q92905 | 360,000 tested, 0.38% active | AID 651999;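 active = pattern-corrected inhibition above about 35%, with an unprinted fluorescence ratio check between 0.5 and 1.5, limit read from the data, passing the limit was not always enough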
Target sequence (Q92905 whole entry, looked up, one chain of several): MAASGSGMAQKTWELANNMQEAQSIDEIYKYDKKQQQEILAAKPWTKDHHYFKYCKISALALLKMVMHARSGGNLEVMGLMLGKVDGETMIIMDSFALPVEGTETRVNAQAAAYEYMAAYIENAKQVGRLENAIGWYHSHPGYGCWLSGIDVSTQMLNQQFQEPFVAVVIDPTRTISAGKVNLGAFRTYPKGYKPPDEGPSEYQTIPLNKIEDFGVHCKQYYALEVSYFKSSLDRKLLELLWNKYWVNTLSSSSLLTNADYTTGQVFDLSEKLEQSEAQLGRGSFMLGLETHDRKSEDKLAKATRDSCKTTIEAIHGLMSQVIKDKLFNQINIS
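Assay system: purified human Csn5 enzyme expressed in HEK293T cells; Input: 0.24 nM Csn5 enzyme, final concentration; Reagent: 10 nM SCFSkp2-Nedd8OG; Compound dosing: 12.5 µM single point; Times: reaction 90 min, room temperature; Technique: fluorescence polarization readout.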
Rpn11 confirm: confirmation of human proteasome Rpn11 inhibitors; shares compounds with Rpn11 inh; purified human 26S proteasome, Ub4-pepOG fluorescence polarization; proteasome pretreated with epoxomicin; inhibition, % at 20 µM; 1,900 tested, 29% active
MMP-2 inh: blocks human MMP-2, flagging nonselective RPN11 hits; shares compounds with Rpn11 inh; recombinant MMP-2, FRET peptide cleavage fluorescence; inhibition, % at 20 µM; 1,900 tested, 4% active; AID 602330;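 also: human MMP-2 activated beforehand with APMA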
Thrombin inh: counter-screen for RPN11 inhibitors: inhibition of bovine thrombin. shares compounds with Rpn11 inh. bovine thrombin cleavage of Ub4-pepOG, fluorescence polarization. inhibition, % at 20 µM. 1,900 tested, 13% active. AID 602333;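 active = mean inhibition at least 40% at 20 µM, or signal 3 deviations below plate average, so some actives read negative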
Of the large screens only hits and unclear results are named; the others gave an inactive call (follow-up assays come after a bar, where shown); ! = not active in a repeat. Compounds with a hit are over-represented: about 1.8% of the library has one in this group of screens. Rule as the data show it, unless noted: active = inhibition above about 40%; inactive = the rest.

COc1cc(CN2c3ccccc3C(=O)CS2(=O)=O)cc(OC)c1	Rpn11 inh active (no result: TPT1 inhibitor, UBC9 SUMO inh) | Rpn11 confirm 82.1 | MMP-2 inh inactive | Thrombin inh inactive
C/C(=C\c1ccccc1)C(=O)n1nnc2ccccc21	none
CC(C)(C)NC(=O)NC(=O)COc1ccccn1	none
CN1CCN(S(=O)(=O)c2ccc3c4c(cccc24)C(=O)N3)CC1	none
CCOC(=O)Cn1c(=NC(=O)c2cc(-c3cccs3)nc3ccccc23)sc2cc(S(N)(=O)=O)ccc21	Rpn11 inh active | Rpn11 confirm inactive | MMP-2 inh inactive | Thrombin inh inactive
CCOC(=O)COc1ccc2c(C#N)c3ccccn3c2c1	none (no result: TPT1 inhibitor)
O=C(c1ccccc1O)N1CCOCC1	none
COc1ccc(-n2nc3c(N4CCC(C(=O)NCc5cccc(C)c5)CC4)nnc(C)c3c2C)cc1	Rpn11 inh active | Rpn11 confirm 55 | MMP-2 inh inactive | Thrombin inh inactive
O=C1c2cccc3cccc(c23)C(=O)N1c1ccc2ncccc2c1	Rpn11 inh active | Rpn11 confirm 41.4 | MMP-2 inh inactive | Thrombin inh inactive
Cc1cccc(N2CCN(S(=O)(=O)c3cc4c(cc3Cl)NC(=O)CO4)CC2)c1C	Rpn11 inh active | Rpn11 confirm inactive | MMP-2 inh inactive | Thrombin inh inactive
O=C1NC(=S)N(C(=O)c2ccc(F)cc2)/C1=C/c1cccnc1	none
N#CC(=C=[N-])c1nc2ccccc2nc1-[n+]1ccccc1	Rpn11 inh active!, CSN deneddyl inh 44.2 | Rpn11 confirm inactive | MMP-2 inh inactive | Thrombin inh inactive
COc1cc(S(=O)(=O)N2CCN(Cc3ccc4c(c3)OCO4)CC2)ccc1NC(C)=O	Rpn11 inh active (no result: TPT1 inhibitor, UBC9 SUMO inh) | Rpn11 confirm inactive | MMP-2 inh inactive | Thrombin inh inactive
S=c1[nH]nc(C(c2ccccc2)C2CCCCC2)o1 (stereo not given)	none
N#Cc1ccc(NC(=O)Nc2ccc(Cl)cc2)cc1	none
CC(=O)Nc1sc(C)c(C)c1C(=O)OCC(=O)Nc1ccccc1C(F)(F)F	none (no result: TPT1 inhibitor, UBC9 SUMO inh)
CCOC(=O)N1CCN(C(=O)c2cc(OC)c(OC)c(OC)c2)CC1	Rpn11 inh active | Rpn11 confirm inactive | MMP-2 inh inactive | Thrombin inh inactive
CCc1cc(CNC(=O)C2CCC(=O)N(CCc3ccc(OC)cc3)C2)on1 (stereo not given)	Rpn11 inh active, HNF4A DNA FP 39.4 | Rpn11 confirm inactive | MMP-2 inh inactive | Thrombin inh inactive
C=CCn1c(SCC(=O)Nc2ccc(-c3nc4ccc(C)cc4s3)cc2)nnc1-c1ccccc1	Rpn11 inh active | Rpn11 confirm 81 | MMP-2 inh inactive | Thrombin inh inactive
COc1ccccc1N1CCN(C(=O)CSc2ncccc2-c2nc3ccccc3[nH]2)CC1	none
Cc1sc2nc(CSC(C)C(=O)Nc3ccc(Cl)cn3)[nH]c(=O)c2c1C (stereo not given)	none (no result: TPT1 inhibitor, UBC9 SUMO inh)
Cc1ccc(NC(=O)CS(=O)CC(=O)Nc2cnc3ccccc3c2)cc1Cl (stereo not given)	Rpn11 inh active | Rpn11 confirm inactive | MMP-2 inh inactive | Thrombin inh inactive
CCn1nc(CC(=O)O)c2ccccc2c1=O	Rpn11 inh active | Rpn11 confirm inactive | MMP-2 inh inactive | Thrombin inh inactive
Fc1ccc(CSc2ccc3nnc(-c4cccnc4)n3n2)cc1	none
COc1cc(C=C2CCCC(=Cc3ccc(OCC4CO4)c(OC)c3)C2=O)ccc1OCC1CO1 (stereo not given)	Rpn11 inh active (no result: TPT1 inhibitor, UBC9 SUMO inh) | Rpn11 confirm inactive | MMP-2 inh inactive | Thrombin inh inactive
COc1ccc2c(-c3cc4ccc(OCc5ccc(F)cc5)cc4oc3=O)cc(=O)oc2c1	Rpn11 inh active | Rpn11 confirm inactive | MMP-2 inh inactive | Thrombin inh inactive
O=c1cc(CN2CCC3(CC2)OCCO3)c2c(ccc3ccccc32)o1	none
Cc1cccc(NC(=O)CCc2nc3sc4c(c3c(=O)[nH]2)CCCC4)c1	none (no result: UBC9 SUMO inh)
O=C(COc1ccc(F)cc1)NN1C(=O)CSC1=S	Rpn11 inh active | Rpn11 confirm inactive | MMP-2 inh inactive | Thrombin inh inactive
COc1ccc(C(=O)N/N=C/c2cc(Br)ccc2O)cc1OC	none
Cc1ccc(C(=O)Nc2ccc(C(=O)N/N=C/c3cccnc3)cc2)cc1	Rpn11 inh active | Rpn11 confirm 49 | MMP-2 inh inactive | Thrombin inh inactive
Cc1cccc(CSc2cccc3cccnc23)c1	Rpn11 inh active | Rpn11 confirm 42.5 | MMP-2 inh inactive | Thrombin inh inactive
Nc1cccn2c(-c3ccc(Cl)c(Cl)c3)cnc12	Rpn11 inh active | Rpn11 confirm inactive | MMP-2 inh inactive | Thrombin inh inactive
O=C(CSc1nnc(SCc2cccc3ccccc23)s1)N/N=C/c1c[nH]c2ccccc12	none
CCc1cccc(NC(=O)CCc2nc3sc4c(c3c(=O)[nH]2)CCCC4)c1	Rpn11 inh active (no result: UBC9 SUMO inh) | Rpn11 confirm inactive | MMP-2 inh inactive | Thrombin inh 45.4
O=C(CSc1cccc2cccnc12)N/N=C/c1ccc(O)cc1	none
O=C(NCCCN1CCCCCC1)c1cc2c(=O)oc3ccccc3c2s1	Rpn11 inh active | Rpn11 confirm inactive | MMP-2 inh inactive | Thrombin inh inactive
CC[C@]12c3[nH]c4cc(-c5ccco5)ccc4c3CCN1C(=O)[C@@H](CC(=O)NCCC1=CCCCC1)C[C@@H]2C(=O)N1CCN(C(=O)C2CC2)CC1	none (no result: TPT1 inhibitor, UBC9 SUMO inh)
CCOc1ccc(NS(=O)(=O)c2cc(C(=O)N3CCN(C(C)=O)CC3)ccc2Cl)cc1	none
Cc1ccc2nc(-c3ccc(NC(=S)NCC(C)(C)CN(C)C)cc3)sc2c1	none (no result: TPT1 inhibitor, UBC9 SUMO inh)
O=C(CN1CCN(c2ccccc2)CC1)N/N=C/c1cccc(F)c1	none
Fc1ccc(Nc2nc(-c3ccncc3)nc3ccccc23)cc1F	Rpn11 inh active | Rpn11 confirm inactive | MMP-2 inh inactive | Thrombin inh inactive
